Measured values taken from ChEMBL document CHEMBL2406998, “Discovery of benzamide analogs as negative allosteric modulators of human neuronal nicotinic receptors: pharmacophore modeling and structure-activity relationship studies” (Bioorg Med Chem, 2013).
Active and inactive are the calls of the source. No cut-off for these calls is given here.

Key:
[1] = target: T1, Neuronal acetylcholine receptor; alpha4/beta2 (Homo sapiens, UniProt P17787+P43681); assay: Agonist activity at human alpha4beta2 nAChR; type: protein-complex assay
T1 sequence (P17787 whole entry): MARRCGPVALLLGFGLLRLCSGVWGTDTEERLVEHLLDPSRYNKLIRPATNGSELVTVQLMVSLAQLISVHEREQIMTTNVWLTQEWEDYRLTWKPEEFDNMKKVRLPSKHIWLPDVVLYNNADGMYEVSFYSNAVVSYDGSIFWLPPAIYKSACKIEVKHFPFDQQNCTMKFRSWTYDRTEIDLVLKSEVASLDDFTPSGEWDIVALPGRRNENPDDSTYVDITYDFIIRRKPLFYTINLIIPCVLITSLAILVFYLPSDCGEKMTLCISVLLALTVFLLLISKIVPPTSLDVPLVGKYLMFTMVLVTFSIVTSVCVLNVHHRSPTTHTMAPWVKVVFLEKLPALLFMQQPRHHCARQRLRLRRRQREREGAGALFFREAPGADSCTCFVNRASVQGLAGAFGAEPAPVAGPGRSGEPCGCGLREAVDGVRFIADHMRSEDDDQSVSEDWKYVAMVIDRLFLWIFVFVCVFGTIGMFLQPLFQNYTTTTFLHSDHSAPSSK
T1 sequence (P43681 whole entry): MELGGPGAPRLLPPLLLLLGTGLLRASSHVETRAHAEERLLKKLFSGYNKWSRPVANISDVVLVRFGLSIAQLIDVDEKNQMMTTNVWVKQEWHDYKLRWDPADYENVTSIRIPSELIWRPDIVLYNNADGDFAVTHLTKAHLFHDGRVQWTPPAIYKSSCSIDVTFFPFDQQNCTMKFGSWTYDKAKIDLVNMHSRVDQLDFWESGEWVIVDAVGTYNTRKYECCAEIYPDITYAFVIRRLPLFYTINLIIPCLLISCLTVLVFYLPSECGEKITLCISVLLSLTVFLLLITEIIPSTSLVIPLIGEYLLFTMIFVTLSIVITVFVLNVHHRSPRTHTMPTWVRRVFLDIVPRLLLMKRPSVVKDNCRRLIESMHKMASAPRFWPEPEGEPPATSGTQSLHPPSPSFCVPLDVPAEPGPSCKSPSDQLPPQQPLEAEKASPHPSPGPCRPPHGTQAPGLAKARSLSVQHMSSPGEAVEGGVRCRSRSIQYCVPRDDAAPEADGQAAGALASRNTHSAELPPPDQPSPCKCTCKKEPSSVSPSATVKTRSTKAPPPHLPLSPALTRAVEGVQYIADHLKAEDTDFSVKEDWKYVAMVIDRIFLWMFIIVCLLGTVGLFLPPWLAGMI
How it was run: (§1)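 HEK tsA201 cells stably expressing the human receptor subtype, plated 24 h ahead at 37 °C, 5% CO2 in supplemented DMEM to a ~100% confluent monolayer. Washed with HEPES-buffered Krebs, loaded 1 h at room temperature with 50% Calcium 5 NW dye. Compounds as HCl salts from 0.01 M DMSO stocks, six concentrations 0.1–100 µM in HBK. Intracellular calcium fluorescence read every 1.5 s (ex 485/em 525 nm).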

[2] = target: T2, Neuronal acetylcholine receptor; alpha3/beta4 (Homo sapiens, UniProt P30926+P32297); assay: Agonist activity at human alpha3beta4 nAChR; type: protein-complex assay; how it was run: as §1
T2 sequence (P30926 whole entry): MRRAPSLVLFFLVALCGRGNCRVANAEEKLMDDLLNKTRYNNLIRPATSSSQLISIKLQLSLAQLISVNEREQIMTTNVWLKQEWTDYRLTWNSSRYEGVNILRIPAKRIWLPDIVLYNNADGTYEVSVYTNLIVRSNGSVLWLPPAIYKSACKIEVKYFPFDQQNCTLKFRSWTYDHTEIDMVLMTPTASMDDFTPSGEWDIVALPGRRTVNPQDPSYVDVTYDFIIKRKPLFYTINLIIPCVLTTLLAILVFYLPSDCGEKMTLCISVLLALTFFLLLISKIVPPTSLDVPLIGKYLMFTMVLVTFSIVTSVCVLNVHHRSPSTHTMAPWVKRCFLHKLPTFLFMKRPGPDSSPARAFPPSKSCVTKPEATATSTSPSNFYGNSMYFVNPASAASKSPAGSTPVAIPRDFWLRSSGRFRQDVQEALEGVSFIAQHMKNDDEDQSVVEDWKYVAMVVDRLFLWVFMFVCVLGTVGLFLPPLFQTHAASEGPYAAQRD
T2 sequence (P32297 whole entry): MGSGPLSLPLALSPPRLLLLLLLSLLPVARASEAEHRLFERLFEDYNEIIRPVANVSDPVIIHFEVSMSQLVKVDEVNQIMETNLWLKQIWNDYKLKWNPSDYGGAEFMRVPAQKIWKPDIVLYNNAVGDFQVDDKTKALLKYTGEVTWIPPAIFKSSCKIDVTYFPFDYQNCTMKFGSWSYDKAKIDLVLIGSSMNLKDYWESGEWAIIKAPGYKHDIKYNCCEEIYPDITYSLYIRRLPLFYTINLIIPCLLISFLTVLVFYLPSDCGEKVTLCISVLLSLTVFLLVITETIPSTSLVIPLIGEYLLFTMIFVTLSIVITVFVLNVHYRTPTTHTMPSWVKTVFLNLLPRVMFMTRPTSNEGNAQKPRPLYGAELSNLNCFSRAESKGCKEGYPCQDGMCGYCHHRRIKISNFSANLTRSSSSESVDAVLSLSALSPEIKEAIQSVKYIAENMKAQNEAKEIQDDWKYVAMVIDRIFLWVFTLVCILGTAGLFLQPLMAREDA

[3] = target: T1, Neuronal acetylcholine receptor; alpha4/beta2; assay: Antagonist activity at human alpha4beta2 nAChR expressed in HEK-tsA201 cells assessed as inhibition of epibatidine-induced intracellular calcium level by fluorescence plate reader analysis; type: cell-based
How it was run: (§2)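 Stably transfected HEK tsA201 cells were plated 24 h ahead and grown at 37 °C, 5% CO2 in supplemented DMEM to a ~100% confluent monolayer. They were washed with HEPES-buffered Krebs, then loaded with 50% Calcium 5 NW dye for 1 h at room temperature. Compounds (HCl salts, six concentrations 0.1–100 µM, DMSO <1%) were tested against 1 µM epibatidine. Fluorescence was read at ex 485/em 525 nm every 1.5 s.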

Homo sapiens = species: Homo sapiens; assay: Selectivity ratio of IC50 for human alpha3beta4 nAChR to IC50 for human alpha4beta2 nAChR
[4] = target: T2, Neuronal acetylcholine receptor; alpha3/beta4; assay: Antagonist activity at human alpha3beta4 nAChR expressed in HEK-tsA201 cells assessed as inhibition of epibatidine-induced intracellular calcium level by fluorescence plate reader analysis; type: cell-based; how it was run: as §2
[5] = target: T1, Neuronal acetylcholine receptor; alpha4/beta2; assay: Non-competitive antagonist activity at human alpha4beta2 nAChR expressed in HEK-tsA201 cells assessed as intracellular calcium level at 0.1 to 100 uM by fluorescence plate reader analysis in presence of epibatidine; type: cell-based
How it was run: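 Epibatidine concentration-response curves were run with and without test compound on hα4β2-expressing HEK tsA201 cells. The read-out was the calcium accumulation assay: cells loaded with Calcium 5 NW dye for 1 h at room temperature in HEPES-buffered Krebs, fluorescence read at ex 485/em 525 nm every 1.5 s. Compound dilutions of 0.1–100 µM were made from DMSO stocks, with DMSO below 1%.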

Compound	Activity [1]	Activity [2]	IC50 [3] [µM]	Ratio IC50 (Homo sapiens)	IC50 [4] [µM]	Activity [5]
CCCOc1ccc(C(=O)Nc2cccc(Br)n2)cc1	inactive	–	–	–	–	–
C=CCOc1ccc(C(=O)Nc2cccc(CC)n2)cc1	inactive	inactive	–	–	–	–
C=C(C)COc1ccc(C(=O)Nc2cccc(C)n2)cc1	inactive	inactive	19.6	1.3	24.7	–
C#CCOc1ccc(C(=O)Nc2cccc(C)n2)cc1	inactive	inactive	19.4	1.1	21.7	–
COc1cc2c3cc1Oc1cc(ccc1O)C[C@@H]1c4c(cc(OC)c(O)c4Oc4ccc(cc4)C[C@@H]3N(C)CC2)CC[N+]1(C)C	–	–	9.2	–	6.8	–
CCCOc1ccc(C(=O)Nc2cnccn2)cc1	inactive	inactive	23.2	–	–	–
CCCOc1ccc(C(=O)Nc2cccc(Cl)n2)cc1	inactive	–	–	–	–	–
C=CCOc1ccc(C(=O)Nc2cccc(C)n2)cc1	inactive	inactive	–	–	–	Active
C=CCOc1ccc(C(=O)Nc2cccc(NCCC)n2)cc1	inactive	inactive	–	–	–	–
C=CCOc1ccc(C(=O)Nc2cccc(NCCCC)n2)cc1	inactive	inactive	–	–	–	–
C=CCOc1ccc(C(=O)Nc2cccc(Cl)n2)cc1	inactive	–	–	–	–	–
C=CCOc1ccc(C(=O)Nc2ccccn2)cc1	inactive	inactive	–	–	–	–
C=CCOc1ccc(C(=O)Nc2cccc(Br)n2)cc1	inactive	inactive	–	–	–	–
CCCCCCNc1cccc(NC(=O)c2ccc(OCCC)cc2)n1	inactive	inactive	–	–	–	–
CCOc1ccc(C(=O)Nc2cc(C)cc(C)n2)cc1	inactive	inactive	17.1	1	17.4	–
CCCOc1ccc(C(=O)Nc2cccc(N3CCCCC3)n2)cc1	inactive	inactive	–	–	–	–
CNC1(C)C2CCC(C2)C1(C)C (stereo not drawn) [MECAMYLAMINE]	–	–	0.6	–	–	–

Results, then the compound that gave them:

Activity [1]	Activity [2]	IC50 [3] [µM]	Ratio IC50 (Homo sapiens)	IC50 [4] [µM]	Activity [5]	Compound
inactive	inactive	–	–	–	–	CCCOc1ccc(C(=O)Nc2cccc(Nc3ccc(Cl)cc3)n2)cc1
inactive	inactive	–	–	–	–	CCCOc1ccc(C(=O)Nc2cccc(NCc3ccccc3)n2)cc1
inactive	inactive	–	–	–	–	CCCOc1ccc(C(=O)Nc2cccc(CC)n2)cc1
inactive	inactive	–	–	–	–	CCCCCNc1cccc(NC(=O)c2ccc(OCCC)cc2)n1
inactive	inactive	–	–	–	–	CCCOc1ccc(C(=O)Nc2cccc(Nc3cccc(F)c3)n2)cc1
inactive	inactive	–	–	–	–	CCCNc1cccc(NC(=O)c2ccc(OCCC)cc2)n1
inactive	inactive	–	–	–	–	CCCOc1ccc(C(=O)Nc2cccc(Nc3ccccc3F)n2)cc1
inactive	inactive	–	–	–	–	CCCCNc1cccc(NC(=O)c2ccc(OCCC)cc2)n1
inactive	inactive	–	–	–	–	CCCOc1ccc(C(=O)Nc2cccc(Nc3ccccc3)n2)cc1
inactive	inactive	–	–	–	–	CCCOc1ccc(C(=O)Nc2cccc(Nc3ccc(OC)cc3)n2)cc1
inactive	inactive	–	–	–	–	CCCOc1ccc(C(=O)Nc2cccc(Nc3ccc(F)cc3)n2)cc1
